What was measured:
[1] = molecular target: MAP kinase-interacting serine/threonine-protein kinase 2 (Homo sapiens) (UniProt Q9HBH9); assay: Inhibition of recombinant human N-terminal full length GST-tagged MKNK2 expressed in baculovirus at 1 uM by FRET assay relative to control
[2] = molecular target: Endothelin-1 receptor (Homo sapiens) (UniProt P25101); assay: Binding affinity to recombinant human ETA receptor at 10 uM relative to control
Summary of the method: (§1)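 Broad radioligand-binding and enzyme screening panel covering 42 targets (biogenic amine and neuropeptide receptors, ion channels, neurotransmitter transporters, acetylcholinesterase). Single test concentration of 10 μM. Results expressed as binding relative to control, with a hit defined as >50% of control.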

[3] = molecular target: Activin receptor type-2B (Homo sapiens) (UniProt Q13705); assay: Inhibition of recombinant GST-tagged human ACVR2B catalytic domain (185 to 488 residues) expressed in baculovirus expression system at 1 uM by FRET assay relative to control
[4] = molecular target: Beta-2 adrenergic receptor (Homo sapiens) (UniProt P07550); assay: Binding affinity to recombinant human beta2 adrenergic receptor at 10 uM relative to control; summary of the method: as §1
[5] = molecular target: G protein-coupled receptor kinase 5 (Homo sapiens) (UniProt P34947); assay: Inhibition of recombinant full length GST-tagged human GRK5 expressed in baculovirus expression system at 1 uM by FRET relative to control
Sequence of G protein-coupled receptor kinase 5 (Homo sapiens) (P34947 whole entry, looked up): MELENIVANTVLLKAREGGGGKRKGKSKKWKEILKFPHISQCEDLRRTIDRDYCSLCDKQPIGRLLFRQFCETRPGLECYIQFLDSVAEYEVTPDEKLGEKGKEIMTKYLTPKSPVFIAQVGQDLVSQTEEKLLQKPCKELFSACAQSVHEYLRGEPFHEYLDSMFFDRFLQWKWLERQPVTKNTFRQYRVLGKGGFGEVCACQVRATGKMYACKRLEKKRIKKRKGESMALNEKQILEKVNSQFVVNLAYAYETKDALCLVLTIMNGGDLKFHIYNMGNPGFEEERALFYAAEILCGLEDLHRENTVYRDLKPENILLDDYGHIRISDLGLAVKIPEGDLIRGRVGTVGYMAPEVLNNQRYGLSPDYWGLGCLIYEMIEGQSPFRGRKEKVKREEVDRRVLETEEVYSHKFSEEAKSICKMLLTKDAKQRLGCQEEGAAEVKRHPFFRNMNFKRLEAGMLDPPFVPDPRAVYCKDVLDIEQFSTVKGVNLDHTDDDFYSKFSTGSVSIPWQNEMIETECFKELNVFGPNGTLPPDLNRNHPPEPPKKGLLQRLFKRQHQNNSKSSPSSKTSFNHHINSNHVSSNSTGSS
Summary of the method: (§2)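 Single-concentration screen at 1 μM in Life Technologies SelectScreen, across a 220-kinase panel. Z′-LYTE format measures phosphorylation of a labeled peptide by FRET. Results are reported as percent inhibition.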

[6] = molecular target: Macrophage-stimulating protein receptor (Homo sapiens) (UniProt Q04912); assay: Inhibition of recombinant GST-tagged human Ron cytoplasmic domain ([…] to 1400 residues) expressed in baculovirus expression system at 1 uM by FRET assay relative to control
Sequence of Macrophage-stimulating protein receptor (Homo sapiens) (Q04912 25-304 limits assumed): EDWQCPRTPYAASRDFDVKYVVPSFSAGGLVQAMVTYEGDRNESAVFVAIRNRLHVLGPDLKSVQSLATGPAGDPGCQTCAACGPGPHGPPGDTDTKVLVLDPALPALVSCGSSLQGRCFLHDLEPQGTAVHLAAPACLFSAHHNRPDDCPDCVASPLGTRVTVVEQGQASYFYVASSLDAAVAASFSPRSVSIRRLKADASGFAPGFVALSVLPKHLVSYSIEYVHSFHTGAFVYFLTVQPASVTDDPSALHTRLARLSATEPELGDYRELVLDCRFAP
Sequence of Macrophage-stimulating protein receptor (Homo sapiens) (Q04912 310-1400 limits assumed): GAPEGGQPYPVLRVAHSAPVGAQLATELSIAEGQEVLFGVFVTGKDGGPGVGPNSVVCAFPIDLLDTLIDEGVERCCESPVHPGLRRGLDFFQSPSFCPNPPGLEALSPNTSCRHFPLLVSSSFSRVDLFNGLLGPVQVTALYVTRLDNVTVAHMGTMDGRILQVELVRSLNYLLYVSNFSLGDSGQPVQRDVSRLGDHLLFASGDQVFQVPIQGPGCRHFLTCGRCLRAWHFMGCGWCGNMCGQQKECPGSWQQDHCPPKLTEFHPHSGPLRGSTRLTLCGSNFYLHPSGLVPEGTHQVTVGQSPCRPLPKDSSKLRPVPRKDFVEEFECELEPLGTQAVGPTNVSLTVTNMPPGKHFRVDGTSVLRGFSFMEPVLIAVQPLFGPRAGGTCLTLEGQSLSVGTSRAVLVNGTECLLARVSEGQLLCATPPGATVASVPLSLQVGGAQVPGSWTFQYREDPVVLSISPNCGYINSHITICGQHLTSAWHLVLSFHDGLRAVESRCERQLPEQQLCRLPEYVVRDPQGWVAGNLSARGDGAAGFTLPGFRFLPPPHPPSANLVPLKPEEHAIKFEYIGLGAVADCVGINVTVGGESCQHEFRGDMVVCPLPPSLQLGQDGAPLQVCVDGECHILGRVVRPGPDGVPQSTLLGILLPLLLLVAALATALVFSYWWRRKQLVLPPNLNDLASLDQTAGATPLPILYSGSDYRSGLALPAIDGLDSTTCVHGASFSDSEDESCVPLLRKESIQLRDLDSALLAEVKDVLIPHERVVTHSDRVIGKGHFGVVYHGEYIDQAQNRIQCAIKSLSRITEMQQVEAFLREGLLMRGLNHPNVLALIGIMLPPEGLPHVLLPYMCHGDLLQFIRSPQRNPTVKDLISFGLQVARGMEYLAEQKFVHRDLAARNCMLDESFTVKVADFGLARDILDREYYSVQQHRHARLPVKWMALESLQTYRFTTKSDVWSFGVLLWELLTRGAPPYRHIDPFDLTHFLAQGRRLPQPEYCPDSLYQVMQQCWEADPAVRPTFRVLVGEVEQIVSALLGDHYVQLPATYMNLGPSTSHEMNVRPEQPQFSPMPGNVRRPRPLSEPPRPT
Summary of the method: (§3)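 Single-point screen at 1 μM compound in a 220-kinase panel run by Life Technologies (SelectScreen). Z′-LYTE format: phosphorylation of a labeled peptide substrate read by FRET. Values are reported as percent inhibition.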

[7] = molecular target: Homeodomain-interacting protein kinase 4 (Homo sapiens) (UniProt Q8NE63); assay: Inhibition of recombinant full length GST-tagged human HIPK4 expressed in baculovirus expression system at 1 uM by FRET relative to control; summary of the method: as §2
[8] = molecular target: Tyrosine-protein kinase BTK (Homo sapiens) (UniProt Q06187); assay: Inhibition of recombinant full length His-tagged human BTK cytoplasmic domain expressed in baculovirus expression system at 1 uM by FRET assay relative to control
[9] = molecular target: T1, Mitogen-activated protein kinase kinase kinase 10 (Homo sapiens, UniProt Q02779); assay: Inhibition of recombinant human full length GST-tagged MLK2 expressed in baculovirus at 1 uM by FRET assay relative to control
Target sequence in this assay (Q02779 whole entry, looked up): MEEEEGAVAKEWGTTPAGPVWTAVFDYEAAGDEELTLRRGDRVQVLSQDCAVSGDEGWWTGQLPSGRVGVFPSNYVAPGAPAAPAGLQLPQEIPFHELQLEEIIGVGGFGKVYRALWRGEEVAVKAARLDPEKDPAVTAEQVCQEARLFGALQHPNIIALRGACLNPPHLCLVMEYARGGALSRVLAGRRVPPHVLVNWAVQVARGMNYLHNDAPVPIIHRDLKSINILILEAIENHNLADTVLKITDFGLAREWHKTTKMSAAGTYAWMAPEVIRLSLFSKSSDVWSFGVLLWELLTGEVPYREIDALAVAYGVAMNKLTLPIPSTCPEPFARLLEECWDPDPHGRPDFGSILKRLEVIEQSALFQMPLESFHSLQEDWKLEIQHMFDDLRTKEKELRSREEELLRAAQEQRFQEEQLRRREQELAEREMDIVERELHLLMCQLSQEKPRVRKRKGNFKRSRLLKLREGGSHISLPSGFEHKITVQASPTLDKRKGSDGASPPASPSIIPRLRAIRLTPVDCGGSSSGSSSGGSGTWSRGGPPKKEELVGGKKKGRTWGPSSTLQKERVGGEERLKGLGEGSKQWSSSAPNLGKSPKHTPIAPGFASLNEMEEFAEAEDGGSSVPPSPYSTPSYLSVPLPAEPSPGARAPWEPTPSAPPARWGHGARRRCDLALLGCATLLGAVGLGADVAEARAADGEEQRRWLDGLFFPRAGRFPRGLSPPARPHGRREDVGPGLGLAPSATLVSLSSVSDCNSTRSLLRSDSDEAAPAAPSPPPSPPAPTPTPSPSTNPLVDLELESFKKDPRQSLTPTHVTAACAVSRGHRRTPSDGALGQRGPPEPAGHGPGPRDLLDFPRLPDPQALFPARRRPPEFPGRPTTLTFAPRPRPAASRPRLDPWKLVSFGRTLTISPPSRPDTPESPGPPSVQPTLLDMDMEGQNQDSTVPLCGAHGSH

[10] = molecular target: T1, Mitogen-activated protein kinase kinase kinase 10; assay: Inhibition of recombinant human full length GST-tagged MLK2 expressed in baculovirus expression system by FRET assay
Target sequence in this assay (Q02779 whole entry): as the sequence (Q02779 whole entry, looked up) above

[11] = molecular target: G protein-coupled receptor kinase 6 (Homo sapiens) (UniProt P43250); assay: Inhibition of recombinant full length GST-tagged human GRK6 expressed in baculovirus expression system at 1 uM by FRET relative to control; summary of the method: as §2
[12] = molecular target: Histamine H2 receptor (Homo sapiens) (UniProt P25021); assay: Binding affinity to recombinant human H2 receptor at 10 uM relative to control; summary of the method: as §1
[13] = molecular target: Serine/threonine-protein kinase PAK 6 (Homo sapiens) (UniProt Q9NQU5); assay: Inhibition of recombinant full length His-tagged human PAK6 expressed in baculovirus expression system at 1 uM by FRET assay relative to control
[14] = molecular target: Tyrosine-protein kinase ABL1 (Homo sapiens) (UniProt P00519); assay: Inhibition of recombinant GST/His-tagged human Abl (118 to 535 residues) at 1 uM by FRET assay relative to control; summary of the method: as §3
[15] = molecular target: Receptor tyrosine-protein kinase erbB-4 (Homo sapiens) (UniProt Q15303); assay: Inhibition of recombinant N-terminal GST-tagged human ErbB4 cytoplasmic domain expressed in baculovirus expression system at 1 uM by FRET assay relative to control; summary of the method: as §2
Sequence of Receptor tyrosine-protein kinase erbB-4 (Homo sapiens) (Q15303 whole entry, the tested form may be a part): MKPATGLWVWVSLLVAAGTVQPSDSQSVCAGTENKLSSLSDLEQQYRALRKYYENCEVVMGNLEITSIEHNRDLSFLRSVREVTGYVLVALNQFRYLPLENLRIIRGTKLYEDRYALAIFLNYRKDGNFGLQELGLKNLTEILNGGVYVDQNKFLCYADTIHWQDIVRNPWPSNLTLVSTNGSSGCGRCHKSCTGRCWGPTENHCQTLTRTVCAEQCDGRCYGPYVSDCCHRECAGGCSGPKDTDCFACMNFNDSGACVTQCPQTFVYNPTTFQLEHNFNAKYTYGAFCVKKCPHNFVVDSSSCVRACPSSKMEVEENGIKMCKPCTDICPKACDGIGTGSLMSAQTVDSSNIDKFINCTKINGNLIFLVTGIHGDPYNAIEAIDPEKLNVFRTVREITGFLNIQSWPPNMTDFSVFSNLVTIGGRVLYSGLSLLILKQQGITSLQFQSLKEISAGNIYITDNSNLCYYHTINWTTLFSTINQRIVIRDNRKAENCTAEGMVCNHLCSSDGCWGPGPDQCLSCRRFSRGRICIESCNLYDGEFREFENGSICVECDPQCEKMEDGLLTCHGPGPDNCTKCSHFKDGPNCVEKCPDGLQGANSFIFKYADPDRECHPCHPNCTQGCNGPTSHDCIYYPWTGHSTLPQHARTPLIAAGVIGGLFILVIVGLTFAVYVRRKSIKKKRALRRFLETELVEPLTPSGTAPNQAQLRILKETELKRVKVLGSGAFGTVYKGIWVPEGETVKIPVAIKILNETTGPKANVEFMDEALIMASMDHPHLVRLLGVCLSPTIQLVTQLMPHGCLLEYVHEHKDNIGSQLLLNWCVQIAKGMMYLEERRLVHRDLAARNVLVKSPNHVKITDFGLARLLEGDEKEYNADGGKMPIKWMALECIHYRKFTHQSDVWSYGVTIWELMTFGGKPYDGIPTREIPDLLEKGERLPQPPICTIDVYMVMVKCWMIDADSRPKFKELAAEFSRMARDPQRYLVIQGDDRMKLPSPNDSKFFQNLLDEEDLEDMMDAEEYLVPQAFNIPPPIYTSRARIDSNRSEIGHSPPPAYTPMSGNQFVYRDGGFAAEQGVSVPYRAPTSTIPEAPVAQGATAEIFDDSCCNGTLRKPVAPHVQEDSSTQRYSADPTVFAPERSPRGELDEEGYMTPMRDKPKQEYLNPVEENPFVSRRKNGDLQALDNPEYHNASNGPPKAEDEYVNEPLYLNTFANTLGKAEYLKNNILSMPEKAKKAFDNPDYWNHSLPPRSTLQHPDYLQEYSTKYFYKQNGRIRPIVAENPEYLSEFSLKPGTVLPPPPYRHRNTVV

[16] = molecular target: Activated CDC42 kinase 1 (Homo sapiens) (UniProt Q07912); assay: Inhibition of recombinant GST-tagged human TNK2 catalytic/cytoplasmic domain (110 to 476 residues) expressed in baculovirus expression system at 1 uM by FRET assay relative to control; summary of the method: as §3
[17] = molecular target: Peroxisome proliferator-activated receptor delta (Homo sapiens) (UniProt Q03181); assay: Binding affinity to recombinant human PPARdelta at 10 uM relative to control; summary of the method: as §1
[18] = molecular target: Misshapen-like kinase 1 (Homo sapiens) (UniProt Q8N4C8); assay: Inhibition of recombinant human GST-tagged MINK1 expressed in baculovirus at 1 uM by FRET assay relative to control
[19] = molecular target: Serine/threonine-protein kinase mTOR (Homo sapiens) (UniProt P42345); assay: Inhibition of recombinant GST-tagged human mTOR catalytic domain (1360 to 2549 residues) expressed in baculovirus expression system at 1 uM by FRET assay relative to control; summary of the method: as §3
Homo sapiens [20] = species: Homo sapiens; assay: Binding affinity to L-type calcium channel dihydropyridine binding site (unknown origin) receptor at 10 uM relative to control; summary of the method: as §1
[21] = molecular target: Calcium/calmodulin-dependent protein kinase type 1D (Homo sapiens) (UniProt Q8IU85); assay: Inhibition of CaMK1delta (unknown origin) at 1 uM by FRET assay relative to control
[22] = molecular target: Phosphatidylinositol 4,5-bisphosphate 3-kinase catalytic subunit alpha isoform (Homo sapiens) (UniProt P42336); assay: Inhibition of PI3KA (unknown origin) at 1 uM by FRET assay relative to control
[23] = molecular target: Casein kinase I isoform alpha (Homo sapiens) (UniProt P48729); assay: Inhibition of CK1alpha1 (unknown origin) at 1 uM by FRET assay relative to control
[24] = molecular target: Maternal embryonic leucine zipper kinase (Homo sapiens) (UniProt Q14680); assay: Inhibition of recombinant GST-tagged human MELK expressed in baculovirus expression system at 1 uM by FRET assay relative to control; summary of the method: as §3
[25] = molecular target: Tyrosine-protein kinase Yes (Homo sapiens) (UniProt P07947); assay: Inhibition of recombinant full length GST-tagged human Yes expressed in baculovirus expression system at 1 uM by FRET assay relative to control
[26] = molecular target: 5-hydroxytryptamine receptor 3A (Homo sapiens) (UniProt P46098); assay: Binding affinity to 5HT3 receptor (unknown origin) receptor at 10 uM relative to control; summary of the method: as §1
[27] = molecular target: Focal adhesion kinase 1 (Homo sapiens) (UniProt Q05397); assay: Inhibition of recombinant full length GST-tagged human FAK expressed in baculovirus expression system at 1 uM by FRET assay relative to control; summary of the method: as §2
[28] = molecular target: Receptor-interacting serine/threonine-protein kinase 2 (Homo sapiens) (UniProt O43353); assay: Inhibition of recombinant His-tagged human RIPK2 catalytic domain (1 to 299 residues) expressed in baculovirus expression system at 1 uM by FRET assay relative to control; summary of the method: as §2
Sequence of Receptor-interacting serine/threonine-protein kinase 2 (Homo sapiens) (O43353 whole entry, the tested form may be a part): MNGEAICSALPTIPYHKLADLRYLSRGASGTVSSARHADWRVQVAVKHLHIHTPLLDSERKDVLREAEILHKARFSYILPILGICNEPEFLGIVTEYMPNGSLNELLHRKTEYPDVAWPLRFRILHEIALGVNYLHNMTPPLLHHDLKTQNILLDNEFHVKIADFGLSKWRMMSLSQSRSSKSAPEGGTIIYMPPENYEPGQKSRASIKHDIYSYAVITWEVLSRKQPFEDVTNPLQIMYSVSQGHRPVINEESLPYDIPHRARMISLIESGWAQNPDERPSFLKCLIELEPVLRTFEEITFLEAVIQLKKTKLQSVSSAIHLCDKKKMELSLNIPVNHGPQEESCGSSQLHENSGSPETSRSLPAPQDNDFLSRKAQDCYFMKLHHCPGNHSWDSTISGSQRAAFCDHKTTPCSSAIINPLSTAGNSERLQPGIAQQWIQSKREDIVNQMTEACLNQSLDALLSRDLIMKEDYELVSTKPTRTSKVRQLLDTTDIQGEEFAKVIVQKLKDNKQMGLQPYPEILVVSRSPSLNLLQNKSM

Homo sapiens [29] = species: Homo sapiens; assay: Binding affinity to GABA-gated chloride channel (unknown origin) receptor at 10 uM relative to control; summary of the method: as §1

| Compound | inhibition [1] [%] | Activity [2] [%] | inhibition [3] [%] | Activity [4] [%] | inhibition [5] [%] | inhibition [6] [%] | inhibition [7] [%] | inhibition [8] [%] | inhibition [9] [%] | IC50 [10] [µM] | inhibition [11] [%] | Activity [12] [%] | inhibition [13] [%] | inhibition [14] [%] | inhibition [15] [%] | inhibition [16] [%] | Activity [17] [%] | inhibition [18] [%] | inhibition [19] [%] | Activity (Homo sapiens [20]) [%] | also measured |
| --- | --- | --- | --- | --- | --- | --- | --- | --- | --- | --- | --- | --- | --- | --- | --- | --- | --- | --- | --- | --- | --- |
| CC(C)n1nc(-c2cnc(N)c(OC(F)(F)F)c2)cc1[C@H]1[C@@H]2CN(C3COC3)C[C@@H]21 | 12.3 | > 50 | -0.8 | > 50 | -1.3 | 5.9 | 40.7 | 9.9 | 10.9 | 7.88 | 2.5 | > 50 | 4.8 | 10.9 | 2.5 | 1.3 | > 50 | 33.3 | 7.9 | > 50 | inhibition [21]: 2.8%; inhibition [22]: -2.7%; inhibition [23]: -0.3%; inhibition [24]: 30.4%; inhibition [25]: 15.8%; Activity [26]: > 50%; inhibition [27]: 11.1%; inhibition [28]: 34.2%; Activity (Homo sapiens [29]): > 50% |
| Nc1ncc(-c2cc([C@H]3[C@@H]4CN(C5COC5)C[C@@H]43)n(CC3CC3)n2)cc1C(F)(F)F | 0.9 | > 50 | -2.1 | > 50 | -8.1 | 0.6 | 6.8 | 19.9 | 13.2 | 5.15 | -4.2 | > 50 | 5.1 | 14.9 | 5.3 | 0.3 | > 50 | 12 | -0.8 | > 50 | inhibition [21]: 11.1%; inhibition [22]: -9.8%; inhibition [23]: 1.1%; inhibition [24]: 12.6%; inhibition [25]: 29.8%; Activity [26]: > 50%; inhibition [27]: 10.4%; inhibition [28]: 41.4%; Activity (Homo sapiens [29]): > 50% |

Source: ChEMBL document CHEMBL4118097, “Selective Inhibitors of Dual Leucine Zipper Kinase (DLK, MAP3K12) with Activity in a Model of Alzheimer's Disease” (J Med Chem, 2017)
